Blank lines part the entries; values can stand above or below the molecule they belong to. The source made the active and inactive calls. The calls are words filed in the database; no cut-off is given here. Numbered stars: 1 amine (or outer) side, 2 acyl side, 3 side chain; on linkers, the order of the positions; unused ones are H or OH. Bridge positions count the residues as written; N and C are the ends. Square brackets hold non-standard residues; d marks the D form. Peptide text beside a SMILES is read from it. ξ: configuration not given here. Tyr(3-NO2) = N[C@@H](Cc1ccc(O)c([N+](=O)[O-])c1)C(=O)O; X1 = O=C([C@H](Cc1ccc(O)c(S(=O)(=O)O)c1)N[*:1])[*:2]; 2Nal = N[C@@H](Cc1ccc2ccccc2c1)C(=O)O; ξ2Nal = NC(Cc1ccc2ccccc2c1)C(=O)O
Experiments:
[1] = Half life in 25% human serum by RP-HPLC analysis; format: ADME, cell-free
In short: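 Peptide at 50 μg/mL final in RPMI with 25% (v/v) human serum, pre-equilibrated at 37 °C. Samples taken at set times into 6% TCA, iced 15 min, spun at 18000g. Supernatant run on C18 RP-HPLC, 25–80% acetonitrile gradient over 15 min at 30 °C, absorbance at 214 and 280 nm.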

Urotensin-2 receptor [2] = biological target: T1, Urotensin-2 receptor (Homo sapiens, UniProt Q9UKP6); experiment: Agonist activity at human U-IIR expressed in HEK293-A cells by Fluo4-AM dye based intracellular calcium mobilization assay; format: functional, cell-based
T1 sequence (Q9UKP6 whole entry): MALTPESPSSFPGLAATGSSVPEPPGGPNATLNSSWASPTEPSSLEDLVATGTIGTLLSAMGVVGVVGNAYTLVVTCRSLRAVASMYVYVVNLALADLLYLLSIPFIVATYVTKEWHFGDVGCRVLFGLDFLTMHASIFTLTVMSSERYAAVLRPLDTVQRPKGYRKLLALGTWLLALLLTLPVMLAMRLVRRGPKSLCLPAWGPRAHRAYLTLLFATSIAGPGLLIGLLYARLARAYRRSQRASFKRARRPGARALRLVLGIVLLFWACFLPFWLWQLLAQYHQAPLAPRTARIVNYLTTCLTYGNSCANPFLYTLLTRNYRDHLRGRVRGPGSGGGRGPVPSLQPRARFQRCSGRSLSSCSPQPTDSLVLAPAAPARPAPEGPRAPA

Urotensin-2 receptor [3] = biological target: T1, Urotensin-2 receptor; experiment: Displacement of [125I-Tyr9]-U-II from human U-IIR expressed in HEK293-A cells incubated for 30 mins by gamma counting based competition radioligand binding assay; format: cell-based
VSMC [4] = experiment: Agonist activity at U-IIR in pig aorta VSMC assessed as increase of ERK1/2 phosphorylation incubated for 15 mins by Western blot analysis relative to control; details: Sus scrofa, filed as agonist
In short: (§1)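 Primary smooth muscle cells from aortas of 4–6-month-old domestic pigs, grown from minced-tissue explants and used at passages 5–10. Cells were grown to 80% confluence, then exposed to peptide at 5 or 500 nM in 0.1% FCS/DMEM for 15 min. Lysates were taken in Tris/SDS buffer and probed on Western blot for phospho-ERK1/2 (Thr202/Tyr204). Signal was normalized to total ERK1/2 and to the untreated control. n = 2–4 independent experiments, each with 3–6 replicates.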

VSMC [5] = experiment: Agonist activity at U-IIR in pig aorta VSMC assessed as increase of ERK1/2 phosphorylation at 5 nM incubated for 15 mins by Western blot analysis relative to control; details: Sus scrofa; in short: as §1
VSMC [6] = experiment: Agonist activity at U-IIR in pig aorta VSMC assessed as increase of ERK1/2 phosphorylation at 500 nM incubated for 15 mins by Western blot analysis relative to control; details: Sus scrofa, filed as agonist; in short: as §1

half-life [1]: 17 min
EC50 (Urotensin-2 receptor [2]): 0.0749 µM
IC50 (Urotensin-2 receptor [3]): 3.06 µM
Molecule: NCCCC[C@H](NC(=O)[C@H](Cc1c[nH]c2ccccc12)NC(=O)C(Cc1ccc2ccccc2c1)NC(=O)[C@@H](N)CC(N)=O)C(=O)N[C@@H](Cc1ccc(O)cc1)C(=O)N[C@@H](CS)C(N)=O (some centres undefined) (H-N[ξ2Nal]WKYC-NH2)

half-life [1]: 19 min
EC50 (Urotensin-2 receptor [2]): 0.0326 µM
IC50 (Urotensin-2 receptor [3]): 0.3 µM
Molecule: H-DVFWKYCV-NH2

EC50 (Urotensin-2 receptor [2]): 0.179 µM
Molecule: NCCCC[C@H](NC(=O)[C@H](Cc1c[nH]c2ccccc12)NC(=O)[C@@H](N)Cc1ccccc1)C(=O)N[C@@H](Cc1ccc(O)cc1)C(N)=O (H-FWKY-NH2)

EC50 (Urotensin-2 receptor [2]): 0.103 µM
Molecule: H-TWWKYC-NH2

half-life [1]: 3120 min
EC50 (Urotensin-2 receptor [2]): 0.023 µM
IC50 (Urotensin-2 receptor [3]): 4.83 µM
Molecule: CCC(NC(=O)[C@H](Cc1ccc(O)cc1)NC(=O)[C@H](CCCCN)NC(=O)[C@H](Cc1c[nH]c2ccccc12)NC(=O)[C@H](Cc1c[nH]c2ccccc12)NC(=O)[C@H](N)CC(N)=O)C(N)=O (some centres undefined)
Activity (VSMC [4]): Dose-dependent effect
Activity (VSMC [5]): inactive
fold change (FC) (VSMC [6]): 1.9

half-life [1]: 15 min
EC50 (Urotensin-2 receptor [2]): 0.0102 µM
IC50 (Urotensin-2 receptor [3]): 0.89 µM
Molecule: COc1ccc(C[C@H](NC(=O)[C@H](CCCCN)NC(=O)[C@H](Cc2c[nH]c3ccccc23)NC(=O)[C@H](Cc2c[nH]c3ccccc23)NC(=O)[C@@H](N)CC(N)=O)C(=O)N[C@@H](CS)C(N)=O)cc1 (H-NWWKY(Me)C-NH2)

EC50 (Urotensin-2 receptor [2]): 0.0656 µM
Molecule: H-NWWKYE-NH2

half-life [1]: 770 min
EC50 (Urotensin-2 receptor [2]): 0.0255 µM
IC50 (Urotensin-2 receptor [3]): 4.89 µM
Molecule: CCC(NC(=O)[C@H](Cc1ccc(O)cc1)NC(=O)[C@H](CCCCN)NC(=O)[C@H](Cc1c[nH]c2ccccc12)NC(=O)[C@H](Cc1ccc2ccccc2c1)NC(=O)[C@H](N)CC(N)=O)C(N)=O (some centres undefined)

EC50 (Urotensin-2 receptor [2]): 0.0039 µM
Molecule: CC(C)[C@H](NC(=O)[C@@H]1CSSC[C@H](NC(=O)[C@@H](N)[C@@H](C)O)C(=O)N[C@@H](Cc2ccccc2)C(=O)N[C@@H](Cc2c[nH]c3ccccc23)C(=O)N[C@@H](CCCCN)C(=O)N[C@@H](Cc2ccc(O)cc2)C(=O)N1)C(N)=O (H-TCFWKYCV-NH2; disulfide 2-7)

EC50 (Urotensin-2 receptor [2]): 0.0298 µM
Molecule: H-DHFWKYCV-NH2

EC50 (Urotensin-2 receptor [2]): 0.201 µM
Molecule: H-CFWKY-NH2

EC50 (Urotensin-2 receptor [2]): > 10 µM
Molecule: NCCCC[C@H](NC(=O)[C@H](Cc1c[nH]c2ccccc12)NC(=O)[C@@H](N)Cc1ccccc1)C(N)=O (H-Phe-Trp-Lys-NH2)

half-life [1]: 19 min
EC50 (Urotensin-2 receptor [2]): 0.01 µM
IC50 (Urotensin-2 receptor [3]): 1.55 µM
Molecule: H-NWWKYC-NH2

half-life [1]: 34 min
EC50 (Urotensin-2 receptor [2]): 0.108 µM
IC50 (Urotensin-2 receptor [3]): 7.88 µM
Molecule: CCC(NC(=O)[C@H](Cc1ccc(O)cc1)NC(=O)[C@H](CCCCN)NC(=O)[C@H](Cc1c[nH]c2ccccc12)NC(=O)C(Cc1ccc2ccccc2c1)NC(=O)[C@@H](N)CC(N)=O)C(N)=O (some centres undefined)

EC50 (Urotensin-2 receptor [2]): > 10 µM
Molecule: NCCCC[C@H](NC(=O)[C@@H](N)Cc1c[nH]c2ccccc12)C(=O)N[C@@H](Cc1ccc(O)cc1)C(N)=O (H-Trp-Lys-Tyr-NH2)

half-life [1]: 37 min
EC50 (Urotensin-2 receptor [2]): 0.00813 µM
IC50 (Urotensin-2 receptor [3]): 0.43 µM
Molecule: NCCCC[C@H](NC(=O)[C@H](Cc1c[nH]c2ccccc12)NC(=O)[C@H](Cc1ccc2ccccc2c1)NC(=O)[C@@H](N)CC(N)=O)C(=O)N[C@@H](Cc1ccc(O)c([N+](=O)[O-])c1)C(=O)N[C@@H](CS)C(N)=O (H-N[2Nal]WK[Tyr(3-NO2)]C-NH2)

The remaining lines, values behind:

Molecule: H-QVFWKYCV-NH2
EC50 (Urotensin-2 receptor [2]): 0.00963 µM

Molecule: H-FWKYC-NH2
EC50 (Urotensin-2 receptor [2]): 0.141 µM

Molecule: CC(C)[C@H](NC(=O)[C@@H]1CSSC[C@H](N)C(=O)N[C@@H](Cc2ccccc2)C(=O)N[C@@H](Cc2c[nH]c3ccccc23)C(=O)N[C@@H](CCCCN)C(=O)N[C@@H](Cc2ccc(O)cc2)C(=O)N1)C(N)=O (H-CFWKYCV-NH2; disulfide 1-6)
EC50 (Urotensin-2 receptor [2]): 0.00083 µM

Molecule: H-NWWKYS-NH2
EC50 (Urotensin-2 receptor [2]): 0.0915 µM

Molecule: NCCCC[C@H](NC(=O)[C@H](Cc1c[nH]c2ccccc12)NC(=O)[C@H](Cc1c[nH]c2ccccc12)NC(=O)[C@@H](N)CC(N)=O)C(=O)N[C@@H](Cc1ccc(O)c(S(=O)(=O)O)c1)C(=O)N[C@@H](CS)C(N)=O (H-NWWK[X1]C-NH2)
half-life [1]: 11 min
EC50 (Urotensin-2 receptor [2]): 0.33 µM
IC50 (Urotensin-2 receptor [3]): > 10 µM

Molecule: H-NWWKYT-NH2
EC50 (Urotensin-2 receptor [2]): 0.143 µM

Molecule: NCCCC[C@H](NC(=O)[C@H](Cc1c[nH]c2ccccc12)NC(=O)[C@H](Cc1c[nH]c2ccccc12)NC(=O)[C@@H](N)CC(N)=O)C(=O)N[C@@H](Cc1ccc(O)c([N+](=O)[O-])c1)C(=O)N[C@@H](CS)C(N)=O (H-NWWK[Tyr(3-NO2)]C-NH2)
half-life [1]: 23 min
EC50 (Urotensin-2 receptor [2]): 0.0157 µM
IC50 (Urotensin-2 receptor [3]): 0.163 µM

Molecule: H-NWWKYD-NH2
EC50 (Urotensin-2 receptor [2]): 0.0504 µM

Molecule: H-TVFWKYCV-NH2
EC50 (Urotensin-2 receptor [2]): 0.0112 µM

Molecule: CC(C)[C@H](NC(=O)[C@@H]1CSSC[C@H](NC(=O)[C@@H](N)Cc2ccccc2)C(=O)N[C@@H](Cc2ccccc2)C(=O)N[C@@H](Cc2c[nH]c3ccccc23)C(=O)N[C@@H](CCCCN)C(=O)N[C@@H](Cc2ccc(O)cc2)C(=O)N1)C(N)=O (H-FCFWKYCV-NH2; disulfide 2-7)
EC50 (Urotensin-2 receptor [2]): 0.0048 µM

Molecule: CCC(NC(=O)[C@H](Cc1ccc(O)cc1)NC(=O)[C@H](CCCCN)NC(=O)[C@H](Cc1c[nH]c2ccccc12)NC(=O)[C@H](Cc1c[nH]c2ccccc12)NC(=O)[C@@H](N)CC(N)=O)C(N)=O (some centres undefined)
half-life [1]: 50 min
EC50 (Urotensin-2 receptor [2]): 0.06 µM
IC50 (Urotensin-2 receptor [3]): > 10 µM

Molecule: NCCCC[C@@H]1NC(=O)[C@H](Cc2c[nH]c3ccccc23)NC(=O)[C@H](Cc2ccccc2)NC(=O)[C@@H](N)CSSC[C@@H](C(N)=O)NC(=O)[C@H](Cc2ccc(O)cc2)NC1=O (H-CFWKYC-NH2; disulfide 1-6)
EC50 (Urotensin-2 receptor [2]): 0.0038 µM

Molecule: CCC(NC(=O)[C@H](Cc1ccc(O)c([N+](=O)[O-])c1)NC(=O)[C@H](CCCCN)NC(=O)[C@H](Cc1c[nH]c2ccccc12)NC(=O)[C@H](Cc1c[nH]c2ccccc12)NC(=O)[C@@H](N)CC(N)=O)C(N)=O (some centres undefined)
half-life [1]: 55 min
EC50 (Urotensin-2 receptor [2]): 0.00347 µM
IC50 (Urotensin-2 receptor [3]): 1.09 µM

Molecule: H-DNFWKYCV-NH2
EC50 (Urotensin-2 receptor [2]): 0.155 µM

Molecule: CC(C)[C@H](NC(=O)[C@@H]1CSSC[C@H](NC(=O)[C@H](CC(=O)O)NC(=O)[C@@H]2CCCN2C(=O)[C@@H](NC(=O)[C@@H](N)CCC(=O)O)[C@@H](C)O)C(=O)N[C@@H](Cc2ccccc2)C(=O)N[C@@H](Cc2c[nH]c3ccccc23)C(=O)N[C@@H](CCCCN)C(=O)N[C@@H](Cc2ccc(O)cc2)C(=O)N1)C(=O)O
Activity (VSMC [4]): Dose-dependent effect
Activity (VSMC [5]): inactive
fold change (FC) (VSMC [6]): 2.4

Molecule: CC(C)[C@H](NC(=O)[C@@H]1CSSC[C@H](NC(=O)[C@@H](N)CC(=O)O)C(=O)N[C@@H](Cc2ccccc2)C(=O)N[C@@H](Cc2c[nH]c3ccccc23)C(=O)N[C@@H](CCCCN)C(=O)N[C@@H](Cc2ccc(O)cc2)C(=O)N1)C(N)=O (H-DCFWKYCV-NH2; disulfide 2-7)
half-life [1]: 372 min
EC50 (Urotensin-2 receptor [2]): 0.00045 µM
IC50 (Urotensin-2 receptor [3]): 0.0009 µM

Molecule: CC(C)[C@H](NC(=O)[C@@H]1CSSC[C@H](NC(=O)[C@@H](N)CCC(N)=O)C(=O)N[C@@H](Cc2ccccc2)C(=O)N[C@@H](Cc2c[nH]c3ccccc23)C(=O)N[C@@H](CCCCN)C(=O)N[C@@H](Cc2ccc(O)cc2)C(=O)N1)C(N)=O (H-QCFWKYCV-NH2; disulfide 2-7)
EC50 (Urotensin-2 receptor [2]): 0.00199 µM
